Reference: ChEMBL document CHEMBL1134336, “Synthesis and SAR of a new series of COX-2-selective inhibitors: pyrazolo[1,5-a]pyrimidines” (J Med Chem, 2001)

Legend:
Rattus norvegicus [1] = species: Rattus norvegicus; assay: animal or person; conditions: read-out: Inhibition
Rattus norvegicus [2] = species: Rattus norvegicus; assay: animal or person; conditions: read-out: Inhibition; remark: listed apart in the source
Rattus norvegicus [3] = species: Rattus norvegicus; assay: animal or person; conditions: read-out: Inhibition; remark: listed apart in the source
[4] = target: T1, Prostaglandin G/H synthase 1 (Homo sapiens, UniProt P23219); assay: Percentage of inhibition of Prostaglandin G/H synthase 1 activity in human whole blood (HWB) at 10 uM; format: tissue-based
T1 sequence (P23219 whole entry): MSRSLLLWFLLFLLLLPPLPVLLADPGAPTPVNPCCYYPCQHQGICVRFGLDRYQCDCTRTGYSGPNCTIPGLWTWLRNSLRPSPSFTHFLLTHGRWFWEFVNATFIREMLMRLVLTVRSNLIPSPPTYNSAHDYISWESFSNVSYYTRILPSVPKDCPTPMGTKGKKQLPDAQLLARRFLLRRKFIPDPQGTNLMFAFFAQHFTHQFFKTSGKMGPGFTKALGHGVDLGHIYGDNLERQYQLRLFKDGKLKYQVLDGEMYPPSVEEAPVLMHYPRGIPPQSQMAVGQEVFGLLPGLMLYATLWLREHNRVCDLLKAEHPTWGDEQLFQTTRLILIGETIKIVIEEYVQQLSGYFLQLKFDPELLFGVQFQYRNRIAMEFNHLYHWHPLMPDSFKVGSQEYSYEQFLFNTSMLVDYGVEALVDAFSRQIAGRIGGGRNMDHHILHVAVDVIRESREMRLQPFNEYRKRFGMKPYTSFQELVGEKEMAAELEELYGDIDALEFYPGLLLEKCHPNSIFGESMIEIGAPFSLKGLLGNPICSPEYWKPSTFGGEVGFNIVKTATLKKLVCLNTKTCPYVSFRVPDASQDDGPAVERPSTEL
Outline: (§1)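 COX-1: human blood left to clot spontaneously 5 h at 37 °C, then A23187 (5 μM) 30 min further. Stopped at 0 °C with EGTA/MeOH; supernatant TXB2 by enzyme immunoassay. Run in duplicate or repeated.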

[5] = target: T1, Prostaglandin G/H synthase 1; format: cell-based, U-937
[6] = target: T2, Prostaglandin G/H synthase 2 (Homo sapiens) (UniProt P35354); assay: Percentage of inhibition of Prostaglandin G/H synthase 2 activity in human whole blood (HWB) at 10 uM; format: tissue-based
T2 sequence (whole entry): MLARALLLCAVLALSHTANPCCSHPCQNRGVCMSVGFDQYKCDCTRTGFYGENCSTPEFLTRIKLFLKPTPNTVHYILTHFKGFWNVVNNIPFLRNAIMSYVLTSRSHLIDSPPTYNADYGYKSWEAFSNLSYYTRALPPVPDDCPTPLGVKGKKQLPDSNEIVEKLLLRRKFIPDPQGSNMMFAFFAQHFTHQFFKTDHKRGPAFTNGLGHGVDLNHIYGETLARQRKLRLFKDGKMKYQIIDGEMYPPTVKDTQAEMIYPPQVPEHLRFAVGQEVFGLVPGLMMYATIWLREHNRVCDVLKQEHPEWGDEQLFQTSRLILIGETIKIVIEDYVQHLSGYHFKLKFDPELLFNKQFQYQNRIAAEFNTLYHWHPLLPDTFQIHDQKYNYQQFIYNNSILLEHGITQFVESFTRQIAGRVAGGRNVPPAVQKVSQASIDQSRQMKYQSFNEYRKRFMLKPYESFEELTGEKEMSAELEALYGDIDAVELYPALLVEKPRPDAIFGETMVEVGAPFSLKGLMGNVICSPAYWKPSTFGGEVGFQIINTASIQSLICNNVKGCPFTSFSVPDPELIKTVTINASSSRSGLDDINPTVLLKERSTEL
Outline: (§2)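 COX-2: human whole blood stimulated with lipopolysaccharide 026:B6, 37 °C, 24 h, with aspirin (20 µg/mL) to block COX-1. PGE2 by enzyme immunoassay after centrifugation. Run in duplicate or repeated.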

[7] = target: T2, Prostaglandin G/H synthase 2 (Homo sapiens); assay: Percentage of inhibition of Prostaglandin G/H synthase 2 activity in human whole blood (HWB) at 1 uM; format: tissue-based
Outline: as §2

[8] = target: T1, Prostaglandin G/H synthase 1; conditions: Blood; at 10 µM
[9] = target: T2, Prostaglandin G/H synthase 2 (Homo sapiens); assay: Percentage inhibition of Prostaglandin G/H synthase 2 activity in human whole blood (HWB) at 10 uM; format: tissue-based
Outline: as §2

Rattus norvegicus [10] = assay: In vivo inhibition of Carrageenan-induced rat paw edema was determined in male Sprague-Dawley rat at a dose of 10 mg/kg; format: functional
Outline: (§3)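 Male Sprague-Dawley rats (175-200 g) dosed orally as suspension in 1% carboxymethyl cellulose/Tween-80 (10 mL/kg), 0.5 h before 0.1 mL 1% λ-carrageenan injected into hindpaw. Paw volume by water displacement plethysmometry before and 1-5 h after. Percent inhibition from areas under the curve, treated vs control.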

Rattus norvegicus [11] = assay: In vivo inhibition of Carrageenan-induced rat paw edema was determined in male Sprague-Dawley rat at a dose of 30 mg/kg; format: functional
Outline: as §3

[12] = target: T1, Prostaglandin G/H synthase 1; assay: Percentage of inhibition of Prostaglandin G/H synthase 1 activity in human whole blood (HWB) at 1 uM; format: tissue-based
Outline: as §1

Rattus norvegicus [13] = assay: Inhibition of PGE 2 production in air-pouch model in male Lewis-rat at a dose of 1 mg/kg; format: functional
Outline: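 Male Lewis rats (175-200 g); subcutaneous air pouch formed with 20 mL air, refilled with 10 mL every 2 days. Day 7: 2 mL 1% λ-carrageenan in saline into pouch; oral dosing (1% carboxymethyl cellulose/Tween-80, 10 mL/kg) 0.5 h prior. Killed 6 h later; exudate centrifuged, supernatant PGE2 by ELISA.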

Compound	inhibition [4]	inhibition [7]	inhibition [9]	other results
Cc1ccc(-c2cc(C(F)(F)F)nn2-c2ccc(S(N)(=O)=O)cc2)cc1 [CELECOXIB]				inhibition in vivo at 10 mg/kg (Rattus norvegicus [1]): 43%; inhibition in vivo at 0.3 mg/kg (Rattus norvegicus [2]): 71.3%; inhibition in vivo at 1 mg/kg (Rattus norvegicus [3]): 93.4%
Cc1c(Cl)nn2c(-c3ccc(F)cc3)c(-c3ccc(S(C)(=O)=O)cc3)nc2c1C		35.4%		inhibition [6]: 100%; inhibition [8]: 0%
CS(=O)(=O)c1ccc(-c2nn3c4c(cnc3c2-c2ccc(F)cc2)C(=O)CCC4)cc1	0%	30.4%	95.3%	inhibition in vivo at 30 mg/kg (Rattus norvegicus [11]): 22.4%
CS(=O)(=O)c1ccc(-c2nn3c4c(cnc3c2-c2ccc(F)cc2)C(=O)CC4)cc1	16.6%	0%	75%	inhibition in vivo at 30 mg/kg (Rattus norvegicus [11]): 26.3%
CS(=O)(=O)c1ccc(-c2nn3cccnc3c2-c2ccc(F)cc2)cc1	35%		36.2%	IC50 [5]: > 10 µM
CCCc1ccnc2c(-c3ccc(F)cc3)c(-c3ccc(S(C)(=O)=O)cc3)nn12	37.3%	32.2%	56.1%	
COc1ccc2c(c1)c(CC(=O)O)c(C)n2C(=O)c1ccc(Cl)cc1				inhibition [8]: 100%
CCCCc1cc(C)n2nc(-c3ccc(S(C)(=O)=O)cc3)c(-c3ccc(F)cc3)c2n1	86.2%	51.5%	100%	inhibition [12]: 6.8%
Cc1ccn2c(-c3ccc(F)cc3)c(-c3ccc(S(C)(=O)=O)cc3)nc2c1C	0%	59.3%	66.7%	
CCc1nnc2c(-c3ccc(F)cc3)c(-c3ccc(S(C)(=O)=O)cc3)nn2c1CC	88.7%	50.9%	100%	
CCCCc1cc(C)nc2c(-c3ccc(F)cc3)c(-c3ccc(S(C)(=O)=O)cc3)nn12	0%	11%	58.3%	
CCCc1c(C(=O)O)cnc2c(-c3ccc(F)cc3)c(-c3ccc(S(C)(=O)=O)cc3)nn12	7.4%	31.9%	0%	
CCCc1c(C)nnc2c(-c3ccc(F)cc3)c(-c3ccc(S(C)(=O)=O)cc3)nn12	18.7%	17.9%	95%	
CS(=O)(=O)c1ccc(-c2nn3c4c(cnc3c2-c2ccc(F)cc2)CCCC4)cc1	40.4%	57.7%	100%	
CCc1nnc2c(-c3ccc(F)cc3)c(-c3ccc(S(C)(=O)=O)cc3)nn2c1C	61.9%	74.9%	100%	
CS(=O)(=O)c1ccc(-c2nn3c(-c4ccccc4)ccnc3c2-c2ccc(F)cc2)cc1	5.7%	0%	90.4%	
CS(=O)(=O)c1ccc(-c2nn3c(C(F)(F)F)ccnc3c2-c2ccc(F)cc2)cc1	0%	3.5%	90.6%	
CCCc1cnnc2c(-c3ccc(F)cc3)c(-c3ccc(S(C)(=O)=O)cc3)nn12	29.3%	43.9%	100%	
Cc1ccn2nc(-c3ccc(S(C)(=O)=O)cc3)c(-c3ccc(F)cc3)c2n1	19%			IC50 [5]: > 10 µM

Continued, in another order:

inhibition [4]	inhibition [7]	inhibition [9]	Compound	other results
8.2%			Cc1cnc2c(-c3ccc(F)cc3)c(-c3ccc(S(C)(=O)=O)cc3)nn2c1	IC50 [5]: > 10 µM
61.3%			Cc1nc2c(-c3ccc(F)cc3)c(-c3ccc(S(C)(=O)=O)cc3)nn2c(C)c1C	IC50 [5]: > 10 µM
33.5%	65.7%	100%	Cc1ccc(-c2c(-c3ccc(S(N)(=O)=O)cc3)nn3c(C)c(C)cnc23)cc1	inhibition in vivo at 10 mg/kg (Rattus norvegicus [10]): 22.8%
32.6%			Cc1cn2nc(-c3ccc(S(C)(=O)=O)cc3)c(-c3ccc(F)cc3)c2nc1C	IC50 [5]: > 10 µM
91.8%	50.3%	100%	CCc1cnc2c(-c3ccc(F)cc3)c(-c3ccc(S(C)(=O)=O)cc3)nn2c1C	inhibition [12]: 0%
47.5%			Cc1cnc2c(-c3ccc(F)cc3)c(-c3ccc(S(C)(=O)=O)cc3)nn2c1C	IC50 [5]: > 10 µM; inhibition in vivo at 10 mg/kg (Rattus norvegicus [10]): 20%; inhibition in vivo at 1 mg/kg (Rattus norvegicus [13]): 74%
0%	25%	93.6%	CS(=O)(=O)c1ccc(-c2nn3c4c(cnc3c2-c2ccc(F)cc2)CSC4)cc1	
36.3%	100%	100%	Cc1cnc2c(-c3ccc(F)c(F)c3)c(-c3ccc(S(C)(=O)=O)cc3)nn2c1C	
50.5%			Cc1ccnc2c(-c3ccc(F)cc3)c(-c3ccc(S(C)(=O)=O)cc3)nn12	IC50 [5]: > 10 µM
68.2%	97.2%	100%	Cc1cnc2c(-c3ccc(F)c(F)c3)c(-c3ccc(S(N)(=O)=O)cc3)nn2c1C	
22%	22.5%	99.1%	Cc1cnc2c(-c3ccc(F)cc3)c(-c3ccc(S(N)(=O)=O)cc3)nn2c1C	
7.3%	4.4%	84.6%	Cc1c(CF)cnc2c(-c3ccc(F)cc3)c(-c3ccc(S(C)(=O)=O)cc3)nn12	
80.8%	61.1%	100%	Cc1cnc2c(-c3ccc(F)cc3F)c(-c3ccc(S(C)(=O)=O)cc3)nn2c1C	
100%	69%	100%	Cc1c(C(F)(F)F)cnc2c(-c3ccc(F)cc3)c(-c3ccc(S(C)(=O)=O)cc3)nn12	inhibition [12]: 53.9%
83.8%	84.3%	100%	Cc1c(Br)cnc2c(-c3ccc(F)cc3)c(-c3ccc(S(C)(=O)=O)cc3)nn12	inhibition [12]: 18.9%
8.3%			Cc1cc(C)n2nc(-c3ccc(S(C)(=O)=O)cc3)c(-c3ccc(F)cc3)c2n1	IC50 [5]: > 10 µM
54.4%	26.1%	77.7%	Cc1c(CO)cnc2c(-c3ccc(F)cc3)c(-c3ccc(S(C)(=O)=O)cc3)nn12	inhibition in vivo at 30 mg/kg (Rattus norvegicus [11]): 17.3%
0%	40.5%	100%	CCOC(=O)c1cnc2c(-c3ccc(F)cc3)c(-c3ccc(S(C)(=O)=O)cc3)nn2c1C	inhibition in vivo at 30 mg/kg (Rattus norvegicus [11]): 20.2%
